# MC4R ag barr – human MC4R agonism via beta-arrestin; P32245; U2OS MC4R beta-arrestin complementation, luminescence; percent of melanotan II response, DMSO zero; activation, % at 8.9 µM; actives 0.98% (n = 360,000); AID 540308;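 active = activation above a per-plate cutoff, the mean activation of sample wells on that plate plus 3 SD, cut at about 8% in these data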
# PG9 binder – small molecules binding HIV-1 gp120 antibody PG9. TR-FRET gp120-PG9 antibody binding. inhibition, % at 6.7 µM. actives 0.43% (n = 360,000). AID 624416; in the data active = inhibition above about 8.5%
# NR1D1 modulator – Rev-erb alpha (human) modulation | P20393 | Rev-erbα–FITC-DNA binding, fluorescence polarization, 90 min | activity, % at 10 µM | actives 0.79% (n = 370,000) | AID 1259318;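 active = activity above about 14%, limit read from the data; passing the limit was not always enough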;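 note: 0% = DMSO wells with 35 nM protein and 100% = DMSO wells with 750 nM protein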
# NR2E3 ag-1 – agonists of human NR2E3 nuclear receptor; inhibition of corepressor binding, % at 3.98 µM; CHO-S Gal4-NCOR/VP16-NR2E3 two-hybrid, luciferase; actives 0.35% (n = 360,000);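 active = inhibition above the mean of all tested compounds plus 3 SD, cut at about 70% in these data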;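 note: 0% = DMSO with NR2E3 transfected cells and 100% = cells lacking NR2E3 construct; higher means lower luciferase signal from less NR2E3 corepressor binding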
# MC4R antag cAMP – blocks human MC4R cAMP signaling; P32245; MC4R-expressing cells, MTII-stimulated cAMP, LANCE TR-FRET; inhibition, % at 6.5 µM; actives 0.48% (n = 360,000); AID 540295;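 active = inhibition above its plate's cutoff, the mean of tested wells on that plate plus 3 SD, cut at about 29% in these data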;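 note: 0% = Melanotan II alone and 100% = Melanotan II plus saturating MCL0020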
#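 Material – human MC4R-expressing U2OS cells · Repeats – no replicates · Detection – TR-FRET with Eu-cAMP and labeled anti-cAMP, 671 nm · Times – compound 30 min, challenge 1 h, detection 1 h · Compound – single nominal compound dose of 6.5 µM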
# NR2E3 ag-2 – NR2E3 (human) agonism; Q9Y5X4; GST-NR2E3/biotin-RetCOR TR-FRET, 1536-well; inhibition of corepressor binding, % at 4.78 µM; actives 0.12% (n = 320,000);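 active = percent inhibition above the cutoff of mean plus 3 SD of all tested compounds, set per screening campaign, cut at about 20% in these data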;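 note: 0% = DMSO wells and 100% = biotin wells as full block of FRET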
#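 Assay system: NR2E3–RetCOR corepressor complex. Quantity: 1.35 nM GST-NR2E3. Buffer or medium: pH 7.5 Tris-based buffer. Reagent: biotinylated RetCOR corepressor at 7 nM final. Schedule: 5 h at 4 °C. Detection: TR-FRET, emission read at 617 and 671 nm. Replicates: one well per compound, singlicate testing.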
# MC4R barr ag – human MC4R beta-arrestin agonism confirmation; shares compounds with MC4R ag barr; U2OS MC4R beta-arrestin recruitment, luminescence; scaled DMSO 0%, Melanotan II 100%; actives 31% (n = 2,400); activation, % at 8.9 µM;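 active = mean activation across replicates above the hit cutoff set in the earlier primary screen, cut at about 8% in these data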
# MOR DOR agonist – OPRM1-OPRD1 heterodimer agonism counter-screen; activation, % at 9.2 µM; shares compounds with MC4R ag barr; U2OS PathHunter beta-arrestin, beta-gal luminescence; percent of deltorphin B response, DMSO zero; actives 5.8% (n = 2,400); AID 602194;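 active = mean activation across replicates exceeds the hit threshold derived in the earlier primary screen, cut at about 18% in these data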;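 note: 100% = deltorphin B at 0.9 µM final and 0% = DMSO alone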
# Target sequence (P35372 whole entry, looked up): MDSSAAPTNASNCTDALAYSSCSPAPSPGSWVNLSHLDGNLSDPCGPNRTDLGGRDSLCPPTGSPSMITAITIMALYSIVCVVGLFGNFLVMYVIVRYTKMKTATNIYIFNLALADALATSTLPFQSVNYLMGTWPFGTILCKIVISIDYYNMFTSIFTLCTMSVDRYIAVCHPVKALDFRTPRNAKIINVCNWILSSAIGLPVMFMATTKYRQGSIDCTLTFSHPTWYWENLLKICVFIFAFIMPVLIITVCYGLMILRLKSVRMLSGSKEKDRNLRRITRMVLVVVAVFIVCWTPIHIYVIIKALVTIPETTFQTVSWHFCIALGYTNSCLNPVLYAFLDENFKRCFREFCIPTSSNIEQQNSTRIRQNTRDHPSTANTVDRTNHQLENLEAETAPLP
# Target sequence (P41143 whole entry, looked up): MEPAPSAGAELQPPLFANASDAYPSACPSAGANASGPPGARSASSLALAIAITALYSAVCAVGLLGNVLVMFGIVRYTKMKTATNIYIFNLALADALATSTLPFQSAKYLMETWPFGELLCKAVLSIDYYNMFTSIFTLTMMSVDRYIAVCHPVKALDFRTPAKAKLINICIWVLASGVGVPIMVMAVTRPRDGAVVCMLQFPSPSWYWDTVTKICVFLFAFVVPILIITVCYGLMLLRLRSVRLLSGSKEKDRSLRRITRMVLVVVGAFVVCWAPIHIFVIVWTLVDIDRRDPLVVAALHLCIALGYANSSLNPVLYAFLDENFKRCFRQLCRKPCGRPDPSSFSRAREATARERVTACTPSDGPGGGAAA
# The depositor's hits bear a star; / = no result given. The list is not random: actives were taken first. Their share in the collection is about 2.7%.
SMILES,MC4R ag barr,PG9 binder,NR1D1 modulator,NR2E3 ag-1,MC4R antag cAMP,NR2E3 ag-2,MC4R barr ag,MOR DOR agonist
c1cc2c(cc1C1CCCCC1)c1c3n2CCCNC3CCC1 (centres undefined),15*,0,0,3,-12,-1,32*,11
CCN(CC)CC(=O)Nc1cccc2c1C(=O)c1ccccc1C2=O,11*,-3,-1,-5,24,2,2,6
Cc1ccc2sc(N(CCCN(C)C)C(=O)c3nc4ccccc4s3)nc2c1C,40*,-1,-1,-29,3,1,26*,31*
CCC(=O)NC(=S)Nc1ccc(NC(=O)COc2ccc(Cl)c(C)c2)cc1,19*,-1,-2,-3,12,0,3,5
CCc1cc(-c2[nH]ncc2-c2nc3ccccc3n2C)c(O)cc1O,2,-1,-2,-15,-14,2,/,/
COc1ccc(NC(=O)Cn2c(CCC(=O)O)ccc2-c2ccccc2)cc1,-1,1,1,-3,16,-6,/,/
CCOC(=O)c1c(C)[nH]c(C(=O)Cn2nnc(-c3ccc(Cl)cc3)n2)c1C,18*,0,1,-10,10,4,11*,5
Cc1ccc(C)c(NC(=S)N2CCCC2)c1,-2,-2,3,6,8,1,/,/
COc1ccccc1NC(=O)Nc1nc(C(N)Cc2ccc(Cl)cc2)cs1 (centres undefined),13*,0,10,5,7,/,22*,10
O=C(Nc1cccc(Cl)c1)N1CCN(C/C=C/c2ccccc2)CC1,9.6*,0,0,12,5,2,6,7
Cc1ccc(NC(=O)CN2C(=O)S/C(=C\c3cccn3C)C2=O)cc1,15*,-1,-8,-4,8,0,-1,5
CCn1cc([N+](=O)[O-])c(C(=O)N2N=C(c3ccc4ccccc4c3)CC2c2cc(Br)ccc2O)n1 (centres undefined),16*,/,/,10,5,-2,9.0*,6
Cc1cccc(-c2n[nH]c(=S)n2/N=C/c2ccc(C)s2)c1,12*,0,2,6,5,-1,0,4
COc1ccccc1-c1cc(NC=O)c2ncc(-c3cccc(C(C)=O)c3)n2c1,9.9*,-3,-4,13,-43,/,14*,4
CCc1ccccc1NC(=O)C1CCN(C(=O)c2cccs2)CC1,-1,-3,2,-23,-1,1,/,/
O=C(N/N=C/c1ccc(F)cc1)c1cccc(NC(=O)c2ccc(F)cc2)c1,42*,-1,-6,-79,0,1,2,2
CC(=O)Nc1ncc(N=Nc2cccc(C(F)(F)F)c2)s1,-1,2,-4,0,-1,1,/,/
CCCCCCn1c(=O)n2n(c1=O)[C@@H]1CN(S(=O)(=O)c3ccc(C)cc3)C[C@]1(O)[C@@H](OC(=O)NCc1ccccc1)C2,10*,-2,-1,-29,7,/,8.5*,3
COc1ccc(C(C)=O)cc1COc1ccc(Cl)cc1Cl,11*,0,-1,-1,-7,2,0,2
CC1CCN(S(=O)(=O)c2ccc(NC(=O)Cn3nnc(-c4ccccc4F)n3)cc2)CC1,12*,1,-3,4,-6,4,15*,7
COc1cc(OC)cc(C(=O)OCC(=O)NC(C)CCc2ccccc2)c1 (centres undefined),0,-1,1,-34,15,4,/,/
COc1cccc(C(=O)Nc2nnc(-c3ccccc3)s2)c1,13*,5,13,-86,-4,/,2,1
COc1cccc(C(C)(O)c2nc(-c3csc4ccccc34)cs2)c1 (centres undefined),-2,3,5,15,7,/,/,/

# Bioassay records from PubChem.
